Source: PubChem BioAssay (several laboratories)
Many of the other results were omitted from the sample, so hits are more common in it than they were.
XBP1 UPR activ – activators of adaptive XBP1 UPR arm, primary screen, cell-based, CHO-XBP1 luciferase reporter, luminescence, uHTS; hit rate 0.33% among 330,000; IRE1-XBP1 UPR activation; percent of tunicamycin response, DMSO as zero; activation, % at 20 µM;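 active = versus positive control, 20 µM dose yields 30% or more activation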;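 also: 100% = tunicamycin at 10 µg/mL and 0% = DMSO only wells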
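Material: IRE1-XBP1 luciferase reporter CHO line / Quantity: one thousand reporter cells per well / Buffer or medium: F12 with 10% serum / Compound: 20 µM single concentration, DMSO 1% / Times: 6 h treatment, 37 °C / Detection: Steady-Glo luciferase glow luminescence, 10 min after reagent addition / Benchmarks: tunicamycin high, DMSO low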
CHOP inhibitor – inhibitors of CHOP promoter induction, primary screen, cell-based, unfolded protein response, luciferase reporter. CHO-K1 CHOP-promoter luciferase, tunicamycin-induced, 15-18 h. inhibition, % at 10 µM. hit rate 3.8% among 220,000. AID 2732, 2010;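 active = compounds that reduced the stress-induced luciferase reporter signal by more than about 70% of percent inhibition, limit read from the data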;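 also: 0% = tunicamycin plus vehicle and 100% = wells without tunicamycin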
PvdQ acylase – P. aeruginosa PvdQ acylase inhibitors, primary screen, biochemical, fluorescence, plate reader and imaging, single point. purified PvdQ acylase. AID 488965, 2010. hit rate 0.063% among 340,000. inhibition, % at 10 µM. PvdQ acylase [Pseudomonas aeruginosa LESB58]; in the data active = inhibition above about 30%, passing the limit was not always enough;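 also: 0% = vehicle neutral wells and 100% = reference inhibitor wells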
CHOP UPR activ – activators of apoptotic CHOP UPR arm, primary screen, cell-based, CHO-CHOP luciferase reporter, luminescence, uHTS. UPR activation; percent of tunicamycin response over DMSO baseline. activation, % at 10 µM. hit rate 0.34% among 330,000. AID 449763, 2010;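 active = at 10 µM dose, activation of 40% or more, normalized to positive control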;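 also: 100% = tunicamycin at 10 µg/mL and 0% = DMSO alone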
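System: CHO-CHOP luciferase reporter cell line; amount: 500 cells/well; buffer or medium: F12 medium containing 10% fetal bovine serum; incubation: 6 h compound exposure at 37 °C after overnight seeding; measured by: luciferase luminescence after 10 min with Steady-Glo reagent; evaluation: % reporter activation, DMSO baseline versus tunicamycin full activation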
An asterisk follows results filed as active; x = not tested or not shown.

SMILES | XBP1 UPR activ | CHOP inhibitor | PvdQ acylase | CHOP UPR activ
O=C(c1cc2c(s1)-c1ccccc1OC2)N1CCN(c2ccccc2)CC1 | -2 | 83* | 6 | 1
C=CCSc1nc(Oc2ccccc2)c2sccc2n1 | 1 | 72* | 4 | -1
CCc1nc(SCC(=O)Nc2ccccc2)c2c(=O)n(C)c(=O)n(C)c2n1 | 0 | x | 0 | 0
CCN(Cc1ccccc1)C(=O)CCc1nc(-c2ccc(C)cc2)no1 | -1 | 71* | -17 | 1
Cc1ccc(NC(=O)CCC(=O)c2ccc(F)cc2)cc1Cl | 1 | 79* | -11 | -1
CCOc1cc(/C=C2\C(=O)ON=C2c2ccccc2)ccc1OC | -4 | x | -10 | 1
NC(=O)c1cccn1Cc1ccccc1Cl | 1 | -12 | -21 | 1
O=c1cc2c(nn1Cc1ccc(Cl)cc1Cl)-c1ccccc1CC2 | -1 | 50 | 10 | -1
CCCCC(=O)Nc1nn(C)c2nc3c(C)cccc3cc12 | -2 | 76* | -12 | 0
CCc1nc2c(c(=O)c3ccccc3n2C)c(=O)n1C1CCCCCC1 | 6 | 60 | 1 | -4
CCOC(=O)c1cc2c(ccn2C)n1Cc1cc(C)ccc1C | -1 | 90* | -6 | -1
CCN(CC)C(=O)[C@H]1C[C@H](CC(=O)NCCC2=CCCCC2)C(=O)N2CCc3c([nH]c4ccc(Cl)cc34)[C@]12C | 3 | x | 4 | 3
Cc1ccc(C)c2c1[nH]c1ccc([N+](=O)[O-])cc12 | -3 | 82* | -10 | 1
O=C(NCc1cc(C(F)(F)F)ccc1Cl)c1cccc2c1C(=O)c1ccc(-c3ccc(OC(F)(F)F)cc3)cc1S2(=O)=O | 162* | x | x | 91*
OCCN(Cc1ccccc1)CC(O)COc1ccc(-c2ccccc2)cc1 (stereo not given) | 2 | 76* | -10 | 9
Cc1ccc(Cl)cc1NC(=S)N(Cc1cccs1)C1CCCC1 | -3 | 82* | -6 | 0
Cc1c(C(=O)Nc2ccc(F)c(F)c2)oc2ccc(S(=O)(=O)N3CCCCC3)cc12 | -1 | 75* | -6 | 4
CC(C)OC(=O)c1ccc(NC(=O)c2cccc(-n3cnnn3)c2)cc1 | 0 | x | -7 | -3
OC(CNCCC(c1ccccc1)c1ccccc1)COc1ccccc1 (stereo not given) | 2 | 74* | 1 | -2
O=S(=O)(c1ccc(-c2csc(Nc3ccc(F)cc3)n2)cc1)N1CCCC1 | 6 | 90* | -4 | 1
COc1cc(NS(=O)(=O)c2ccc(NC(=S)NC(=O)/C=C/c3ccc(OC)c(OC)c3)cc2)ncn1 | 0 | 79* | 4 | 2
O=C(Nc1cccc(Cl)c1)Nc1nnc(-c2ccncc2)s1 | -1 | 92* | 8 | 3
CCN(c1ccc(NC(=O)c2cccc(S(=O)(=O)N3CCN(C)CC3)c2)cc1)C(C)C | -2 | x | -6 | -2
S=C(c1ccc(-c2ccccc2Cl)o1)N1CCOCC1 | 3 | 71* | 7 | 4
CCOc1ccc(CNc2cccc(SC)c2)cc1 | 2 | 87* | -5 | -1
SMILES | XBP1 UPR activ | CHOP inhibitor | PvdQ acylase | CHOP UPR activ
C=CCc1ccccc1OCC(O)CNC (stereo not given) | 0 | 57 | -5 | 1
O=c1[nH]c(CSc2nnnn2-c2ccc(Cl)cc2)nc2ccccc12 | 3 | -4 | -18 | 0
CC(C)(C)C1CCc2onc(C(=O)Nc3cccnc3)c2C1 (stereo not given) | 6 | 48 | 9 | 2
COc1ccc2c(-c3ccc(S(N)(=O)=O)cc3)c(-c3ccc(S(C)(=O)=O)cc3)sc2c1 | -2 | x | -32 | 3
CC1OC(O[C@H]2CC[C@]3(C)C4C=C[C@]56OC[C@@]7(CC[C@@H](C)[C@H](C)C75)[C@H](O)C[C@@]6(C)[C@]4(C)CC[C@H]3C2(C)C)C(OC2OC(CO)C(O)C(O)C2OC2OCC(O)C(O)C2O)C(O)C1O (stereo not given in full) | x | 100* | x | x
COc1ccc(NC(=S)N/N=C2/CCCc3c(C)cc(C)cc32)cc1 | 5 | 77* | -14 | 0
Cc1ccc(N=Cc2cc3c(cc2[N+](=O)[O-])OCO3)cc1[N+](=O)[O-] | 2 | x | x | 4
Cc1ccc(S(=O)(=O)c2c(C)nn(C(C)(C)C)c2OC(=O)c2ccc(Br)o2)cc1 | 3 | 72* | -16 | 9
N#C/C(=N/Nc1ccc(OC(F)(F)F)cc1)C(N)=S | 5 | 74* | -1 | 11
Cc1nc(C(C)N(C)Cc2nc(-c3ccc4c(c3)OCO4)no2)c(C)s1 (stereo not given) | -3 | -11 | -15 | 2
Cc1n[nH]c(=S)n1/N=C/c1ccc(OCc2ccc(Cl)cc2Cl)cc1 | 2 | 29 | -1 | 5
Cc1ccc(Sc2nc3c(c(=O)[nH]c(=O)n3C)n2CCc2ccccc2)cc1 | 0 | 95* | 11 | 2
O=C(NNC(=O)c1ccc(-c2ccccc2)cc1)c1ccccc1 | -2 | 81* | -6 | 6
CN(C)S(=O)(=O)c1cccc(NC(=O)COc2cccc3ccccc23)c1 | -2 | x | -11 | 0
Oc1ccc(N=Nc2nc(-c3ccccc3)c(-c3ccccc3)[nH]2)cc1 | 0 | 92* | -2 | 10
CCN(CC)CCCN=C1N[C@@H](c2cccc(C(F)(F)F)c2)C(C(=O)OC)=C(C)N1CC | -1 | x | -5 | -1
CCCCn1c(N)c(N(CCOC)C(=O)c2cc3c(s2)CCC3)c(=O)[nH]c1=O | 2 | x | -3 | 2
CC(C)(C)c1nn(-c2ccccc2)c2[nH]c(=O)c(CNCc3ccc4c(c3)OCO4)cc12 | 11 | 94* | -12 | 2
CC(C)CCOc1ccc(Cl)cc1CN1CCOCC1 | 2 | 83* | -15 | 1
Fc1nc(F)c(F)c(NCCCNc2c(F)c(F)nc(F)c2F)c1F | 0 | 88* | -5 | 1
CCN1C(=O)CSC1=NC1C2CC3CC(C2)CC1C3 (stereo not given) | -2 | 76* | -23 | -3
CCOC(=O)CCc1c(C)nc(SCCCn2c(=O)[nH]c3ccccc32)c(C#N)c1C | -3 | 83* | -20 | 0
CC1C/C(=C\c2cccnc2)C(=O)/C(=C/c2cccnc2)C1 (stereo not given) | x | 102* | -2 | x
Cc1ccc2c(c1)C1C3CCC(C3)C1S(=O)N2 (stereo not given) | -1 | 22 | 57* | 2
O=C(Nc1nccs1)C1CC=CCC1C(=O)OCC(F)(F)C(F)F (stereo not given) | 4 | x | -5 | 0
COc1ccc(CNc2oc(COc3ccccc3Cl)nc2C#N)cc1 | 0 | 40 | -13 | -2
COc1ccc(OC)c(S(=O)(=O)NCC(=O)NC2CCCc3ccccc32)c1 (stereo not given) | -5 | x | -8 | 2
O=C/C(=C\Nc1ccc(Cl)cn1)c1nc2cc(Cl)ccc2o1 | 2 | 75* | -4 | 0
COc1cccc(OC)c1C(=O)OCC(=O)Nc1cccnc1Cl | -1 | -11 | 4 | 0
CCCNC(=O)c1c(N)n(-c2cccc(OC)c2)c2nc3ccccc3nc12 | 0 | 89* | -14 | 0
